Assay results from ChEMBL document CHEMBL4007421, “Discovery and Preclinical Characterization of 3-((4-(4-Chlorophenyl)-7-fluoroquinoline-3-yl)sulfonyl)benzonitrile, a Novel Non-acetylenic Metabotropic Glutamate Receptor 5 (mGluR5) Negative Allosteric Modulator for Psychiatric Indications” (J Med Chem, 2017).

Experiments:
Liver [1] = assay: Intrinsic clearance in human liver microsomes at 2.5 uM assessed per gram of liver; format: ADME, microsome
Rattus norvegicus [2] = assay: Anxiolytic activity in po dosed Wistar rat assessed as increase in water drinking time during punished period administered as suspension by Vogel punished drinking conflict test; format: functional; conditions: read-out: MED
How it was run: (§1)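 Vogel punished-drinking test in rats, single i.p. or p.o. dose as suspension in 5% Tween 80; plasma sampled ~45 min after i.p. or ~75 min after p.o. dosing.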

[3] = target: Metabotropic glutamate receptor 5 (Homo sapiens, UniProt P41594); assay: Negative allosteric modulation of human mGluR5a expressed in CHO cells assessed as reduction in DHPG-induced cytosolic Ca2+ influx after 10 to 20 mins by fluo-4/AM-dye based fluorometric analysis; format: functional, cell-based
[4] = target: Metabotropic glutamate receptor 5 (Rattus norvegicus, UniProt P31424); assay: Displacement of [3H]M-MPEP from mGluR5 in Sprague-Dawley rat cerebrocortical membranes after 60 mins
Liver [5] = assay: Intrinsic clearance in rat liver microsomes at 2.5 uM assessed per gram of liver; format: ADME, microsome
Rattus norvegicus [6] = assay: Anxiolytic activity in ip dosed Wistar rat assessed as increase in water drinking time during punished period administered as suspension by Vogel punished drinking conflict test; format: functional; conditions: read-out: MED; how it was run: as §1
[7] = Plasma concentration in ip dosed Wistar rat at anxiolytic MED administered as suspension after 45 mins during Vogel punished drinking conflict test; format: ADME, organism-based
How it was run: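 Vehicle was a suspension containing 5% Tween 80, given i.p. at the Vogel minimum effective dose. Plasma was sampled about 45 min after dosing, right after the Vogel punished drinking test.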

[8] = target: Metabotropic glutamate receptor 5 (Rattus norvegicus) (UniProt P31424); assay: Displacement of [3H]M-MPEP from rat mGluR5 expressed in rat cerebrocortical membrane at 1 uM after 60 mins relative to control; format: cell membranes
Plasma [9] = assay: Plasma concentration in Wistar rat at 30 mg/kg, ip administered as single dose; format: ADME, organism-based; conditions: in vivo
How it was run: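 Rats dosed i.p. at 30 mg/kg. Plasma level was taken about 45 min after dosing, at the end of the Vogel session.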

Rattus norvegicus [10] = assay: Therapeutic index, ratio of MED for effect on spatial learning performance in po dosed Wistar rat by Morris water maze test to MED for anxiolytic activity in Wistar rat by Vogel punished drinking conflict test
How it was run: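 Index is the Morris water maze minimum effective dose (oral, given 1 h before the first daily trial, 4 days of 3 trials) divided by the Vogel punished drinking minimum effective dose.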

Rattus norvegicus [11] = assay: Effect on spatial learning performance in po dosed Wistar rat measured as escape latency dosed 1 hr prior to first daily trial by Morris water maze test; format: ADME, organism-based; conditions: in vivo
How it was run: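 Morris water maze with male Harlan-Wistar rats (190–220 g): three trials a day for 4 days, hidden 10 cm platform, video tracking; 30 mg/kg p.o. in Type IV lipid formulation 1 h before first daily trial; plasma taken after last Day 4 trial; 7–17 rats/group.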

Plasma [12] = assay: Plasma concentration in Wistar rat at 30 mg/kg, po administered as single dose; format: ADME, organism-based; conditions: in vivo
Rattus norvegicus [13] = assay: Therapeutic index, ratio of plasma concentration causing effect on spatial learning performance in po dosed Wistar rat by Morris water maze test to plasma concentration causing anxiolytic activity in Wistar rat by Vogel punished drinking conflict test
How it was run: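 Index is the plasma level in rats at 30 mg/kg p.o. in the Morris water maze (sampled after the last trial on Day 4) divided by the plasma level at the Vogel minimum effective dose. Vogel plasma was sampled right after the test.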

[14] = Plasma concentration in ip dosed Wistar rat at anxiolytic MED administered as suspension after 75 mins during Vogel punished drinking conflict test; format: ADME, organism-based
Rattus norvegicus [15] = assay: Toxicity in po dosed Harlan-Wistar rat assessed as decrease in spontaneous locomotor activity photocell-based activity monitor test; format: organism-based; conditions: in vivo
How it was run: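 Male Wistar rats were given 0, 10, 30 or 50 mg/kg p.o. Spontaneous locomotor activity (ambulatory movement) was recorded in a photocell-based activity monitor.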

Rattus norvegicus [16] = assay: Anxiolytic activity in po dosed Wistar rat assessed as reduction in ultrasonic vocalization; format: functional
Rattus norvegicus [17] = assay: Anxiolytic activity in po dosed Wistar rat assessed as reduction in freezing behavior by contextual fearing test; format: functional; conditions: read-out: MED

Metabotropic glutamate receptor 5 (Rattus norvegicus), sequence (P31424 21-1203 limits assumed): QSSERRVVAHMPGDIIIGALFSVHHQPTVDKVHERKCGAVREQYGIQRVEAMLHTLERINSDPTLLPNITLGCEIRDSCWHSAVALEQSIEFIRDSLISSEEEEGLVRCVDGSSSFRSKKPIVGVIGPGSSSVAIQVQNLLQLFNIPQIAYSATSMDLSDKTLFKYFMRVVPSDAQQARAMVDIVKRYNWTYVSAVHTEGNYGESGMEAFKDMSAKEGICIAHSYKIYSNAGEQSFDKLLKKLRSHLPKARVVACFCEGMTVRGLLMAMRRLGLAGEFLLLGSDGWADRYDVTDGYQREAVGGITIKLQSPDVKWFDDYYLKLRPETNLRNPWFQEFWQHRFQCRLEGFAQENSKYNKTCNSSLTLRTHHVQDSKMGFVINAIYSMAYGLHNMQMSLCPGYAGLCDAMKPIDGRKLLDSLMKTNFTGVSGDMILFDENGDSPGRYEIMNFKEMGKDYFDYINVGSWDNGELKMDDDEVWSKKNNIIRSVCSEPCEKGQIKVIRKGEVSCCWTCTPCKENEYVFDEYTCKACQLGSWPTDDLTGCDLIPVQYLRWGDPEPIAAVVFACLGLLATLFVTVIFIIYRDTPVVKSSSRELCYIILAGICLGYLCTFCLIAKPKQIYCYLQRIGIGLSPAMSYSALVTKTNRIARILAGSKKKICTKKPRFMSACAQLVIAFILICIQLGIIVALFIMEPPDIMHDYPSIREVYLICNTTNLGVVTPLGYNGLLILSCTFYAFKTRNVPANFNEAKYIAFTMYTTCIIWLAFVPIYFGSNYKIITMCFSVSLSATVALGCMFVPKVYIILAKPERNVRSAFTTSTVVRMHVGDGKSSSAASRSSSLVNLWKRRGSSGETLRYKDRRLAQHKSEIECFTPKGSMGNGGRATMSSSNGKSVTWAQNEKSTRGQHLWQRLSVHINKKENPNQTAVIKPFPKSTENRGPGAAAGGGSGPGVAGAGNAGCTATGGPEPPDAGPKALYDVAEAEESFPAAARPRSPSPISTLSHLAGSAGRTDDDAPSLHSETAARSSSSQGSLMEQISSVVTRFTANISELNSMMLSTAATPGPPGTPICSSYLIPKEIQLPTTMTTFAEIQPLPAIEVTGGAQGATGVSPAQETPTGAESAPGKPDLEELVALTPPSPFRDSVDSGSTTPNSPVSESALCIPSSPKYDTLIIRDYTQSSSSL
Metabotropic glutamate receptor 5 (Rattus norvegicus, UniProt P31424), sequence (P31424 whole entry): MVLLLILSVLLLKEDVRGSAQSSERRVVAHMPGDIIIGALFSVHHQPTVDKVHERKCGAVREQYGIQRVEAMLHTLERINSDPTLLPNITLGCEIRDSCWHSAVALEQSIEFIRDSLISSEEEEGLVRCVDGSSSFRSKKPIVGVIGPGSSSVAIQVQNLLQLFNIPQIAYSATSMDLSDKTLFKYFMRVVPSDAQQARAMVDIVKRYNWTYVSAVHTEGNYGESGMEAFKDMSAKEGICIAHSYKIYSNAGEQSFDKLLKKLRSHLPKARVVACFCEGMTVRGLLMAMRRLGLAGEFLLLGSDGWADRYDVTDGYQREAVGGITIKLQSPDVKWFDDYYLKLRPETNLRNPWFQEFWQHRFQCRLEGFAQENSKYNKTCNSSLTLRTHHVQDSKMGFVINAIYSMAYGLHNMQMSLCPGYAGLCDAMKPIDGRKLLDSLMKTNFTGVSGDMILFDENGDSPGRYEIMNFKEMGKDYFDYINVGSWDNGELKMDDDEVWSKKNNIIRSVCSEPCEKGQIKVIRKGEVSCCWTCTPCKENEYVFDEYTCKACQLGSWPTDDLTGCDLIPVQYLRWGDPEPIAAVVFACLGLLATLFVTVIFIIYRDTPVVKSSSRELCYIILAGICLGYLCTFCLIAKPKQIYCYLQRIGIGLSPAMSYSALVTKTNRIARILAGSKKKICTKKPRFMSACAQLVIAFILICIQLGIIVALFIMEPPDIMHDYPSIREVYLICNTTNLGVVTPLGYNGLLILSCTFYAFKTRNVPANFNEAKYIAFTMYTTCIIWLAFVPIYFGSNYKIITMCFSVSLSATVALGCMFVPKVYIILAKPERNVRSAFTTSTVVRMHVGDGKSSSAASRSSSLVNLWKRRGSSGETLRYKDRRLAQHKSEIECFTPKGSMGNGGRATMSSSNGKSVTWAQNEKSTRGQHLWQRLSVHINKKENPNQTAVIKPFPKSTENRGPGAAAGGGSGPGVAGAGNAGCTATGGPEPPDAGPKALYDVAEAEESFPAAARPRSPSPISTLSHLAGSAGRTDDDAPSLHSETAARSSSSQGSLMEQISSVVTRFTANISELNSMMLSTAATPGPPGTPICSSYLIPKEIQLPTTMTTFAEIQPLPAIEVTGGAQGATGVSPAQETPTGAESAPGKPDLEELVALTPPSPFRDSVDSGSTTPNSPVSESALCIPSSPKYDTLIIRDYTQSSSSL
Metabotropic glutamate receptor 5 (Homo sapiens, UniProt P41594), sequence (P41594 whole entry): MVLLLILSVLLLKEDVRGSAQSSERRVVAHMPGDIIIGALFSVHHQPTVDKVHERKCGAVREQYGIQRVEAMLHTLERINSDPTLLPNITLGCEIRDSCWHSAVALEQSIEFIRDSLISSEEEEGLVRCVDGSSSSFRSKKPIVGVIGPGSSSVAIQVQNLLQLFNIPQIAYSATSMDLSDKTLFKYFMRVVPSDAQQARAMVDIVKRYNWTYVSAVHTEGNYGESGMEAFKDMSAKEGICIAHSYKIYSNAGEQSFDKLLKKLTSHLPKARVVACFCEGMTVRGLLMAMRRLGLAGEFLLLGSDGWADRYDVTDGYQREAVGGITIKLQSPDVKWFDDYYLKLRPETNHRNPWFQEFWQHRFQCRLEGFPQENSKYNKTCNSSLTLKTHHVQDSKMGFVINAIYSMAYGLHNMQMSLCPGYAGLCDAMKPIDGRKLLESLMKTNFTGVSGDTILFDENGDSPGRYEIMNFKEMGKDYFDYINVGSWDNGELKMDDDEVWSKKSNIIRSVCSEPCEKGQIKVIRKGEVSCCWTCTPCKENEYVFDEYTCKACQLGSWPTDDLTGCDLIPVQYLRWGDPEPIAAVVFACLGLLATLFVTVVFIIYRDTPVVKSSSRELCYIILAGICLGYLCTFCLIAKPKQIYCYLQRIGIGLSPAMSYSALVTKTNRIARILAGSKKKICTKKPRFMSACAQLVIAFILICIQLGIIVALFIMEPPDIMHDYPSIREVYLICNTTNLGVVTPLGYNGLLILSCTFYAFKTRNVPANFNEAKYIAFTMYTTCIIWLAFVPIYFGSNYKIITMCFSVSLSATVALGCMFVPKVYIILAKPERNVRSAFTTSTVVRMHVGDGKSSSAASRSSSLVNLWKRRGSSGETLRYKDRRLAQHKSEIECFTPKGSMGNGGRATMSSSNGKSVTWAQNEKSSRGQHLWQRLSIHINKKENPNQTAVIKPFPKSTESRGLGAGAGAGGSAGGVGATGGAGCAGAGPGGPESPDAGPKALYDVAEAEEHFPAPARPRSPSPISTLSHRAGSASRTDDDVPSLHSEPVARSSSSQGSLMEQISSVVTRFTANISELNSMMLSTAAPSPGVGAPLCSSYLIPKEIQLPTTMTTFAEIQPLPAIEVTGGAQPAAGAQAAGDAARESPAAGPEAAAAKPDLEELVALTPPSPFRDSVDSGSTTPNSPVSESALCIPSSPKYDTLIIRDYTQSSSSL

Row | SMILES | CLint (Liver [1]) [mL/min/g] | IC50 [3] [nM] | Ki [4] [nM] | CLint (Liver [5]) [mL/min/g] | minimal effective dose (Rattus norvegicus [6]) [mg/kg] | concentration at 0.75 h [7] [nM] | inhibition [8] [%] | other results
1 | O=S(=O)(c1ccc(F)c(F)c1)c1cnc2cc(F)ccc2c1-c1ccc(Cl)cc1 | 0.01 | 22 | 17.1 | 1.41 | 10 | – | – | minimal effective dose (Rattus norvegicus [2]): 10 mg/kg
2 | O=S(=O)(c1cccc(F)c1)c1cnc2c(F)cccc2c1-c1ccc(F)cc1 | 0.19 | 69 | 31.6 | 0.2 | 30 | 1210 | – | –
3 | O=S(=O)(c1cc(Cl)cc(Cl)c1)c1cnc2cc(F)ccc2c1-c1ccc(Cl)cc1 | 0.13 | 94 | 30.3 | 0.77 | 30 | 377 | – | –
4 | O=S(=O)(c1ccc(F)cc1)c1cnc2cc(F)ccc2c1-c1ccc(Cl)cc1 | 1.23 to 1.25 | – | 38.6 | 0.89 | – | – | 91.6 | –
5 | O=S(=O)(c1ccc(F)cc1)c1cnc2cc(Cl)c(F)cc2c1-c1ccc(Cl)cc1 | 0.01 | – | – | 0.57 | – | – | 48 | –
6 | O=S(=O)(c1ccc(F)cc1)c1cnc2cc(Cl)ccc2c1-c1ccc(Cl)cc1 | 0.21 | – | 110 | 0.01 | – | – | 92.8 | –
7 | O=S(=O)(c1ccc(F)cc1)c1cnc2c(F)c(Cl)ccc2c1-c1ccc(Cl)cc1 | 0.01 | – | 71.2 | 0.01 | – | – | 83.6 | –
8 | O=S(=O)(c1ccc(F)cc1)c1cnc2c(F)cc(Cl)cc2c1-c1ccc(Cl)cc1 | 0.01 | – | – | 0.09 | – | – | 19 | –
9 | O=S(=O)(c1ccc(F)c(F)c1)c1cnc2cc(F)ccc2c1-c1ccc(F)cc1 | 0.44 | 43 | 19.1 | 0.67 | > 30 | – | – | concentration (Plasma [9]): 247 nM
10 | O=S(=O)(c1ccc(F)cc1)c1cnc2ccc(F)cc2c1-c1ccc(Cl)cc1 | 0.12 | – | 180 | 0.4 | – | – | 76.3 | –
11 | O=S(=O)(c1cc(Cl)cc(Cl)c1)c1cnc2cc(F)ccc2c1-c1cccc(F)c1 | 0.41 | 35 | 10.7 | 1.53 | 30 | 90.6 | – | –
12 | O=S(=O)(c1ccc(F)c(Cl)c1)c1cnc2cc(F)ccc2c1-c1ccc(Cl)cc1 | 0.39 | 27 | 8.3 | 0.45 | 30 | 373 | – | TI (Rattus norvegicus [10]): 10; minimal effective dose (Rattus norvegicus [2]): 3 to 10 mg/kg; Activity (Rattus norvegicus [11]): Toxic; concentration (Plasma [12]): 866 nM; TI (Rattus norvegicus [13]): 3.9
13 | O=S(=O)(c1cc(F)cc(F)c1)c1cnc2cc(F)ccc2c1-c1ccc(F)cc1 | 0.01 | 25 | 18 | 0.93 | > 30 | – | – | minimal effective dose (Rattus norvegicus [2]): > 10 mg/kg; concentration (Plasma [9]): 206 nM
14 | O=S(=O)(c1ccc(F)c(Cl)c1)c1cnc2cc(F)ccc2c1-c1ccc(F)cc1 | 0.69 | 21 | 5.2 | 0.89 | 10 | 71 | – | TI (Rattus norvegicus [10]): <=10; minimal effective dose (Rattus norvegicus [2]): 3 mg/kg; Activity (Rattus norvegicus [11]): Toxic; concentration (Plasma [12]): 968 nM; TI (Rattus norvegicus [13]): <=9.1
15 | O=S(=O)(c1cc(F)cc(F)c1)c1cnc2c(F)cccc2c1-c1ccc(F)cc1 | 0.69 | 12 | 13.3 | 0.63 | 30 | 151 | – | –
16 | O=S(=O)(c1cc(F)cc(F)c1)c1cnc2cc(F)ccc2c1-c1cccc(F)c1 | 0.06 | 74 | 32.6 | 1.8 | > 30 | – | – | concentration (Plasma [9]): 63 nM
17 | O=S(=O)(c1ccc(F)c(F)c1)c1cnc2c(F)cccc2c1-c1ccc(Cl)cc1 | 0.28 | 13 | – | 0.2 | 3 | 59.7 | – | minimal effective dose (Rattus norvegicus [2]): > 30 mg/kg; concentration (Plasma [12]): 196 nM
18 | N#Cc1cccc(S(=O)(=O)c2cnc3cc(F)ccc3c2-c2ccc(F)cc2)c1 | 0.39 | 20 | 6.5 | 0.7 | 10 | 208 | – | TI (Rattus norvegicus [10]): 10; minimal effective dose (Rattus norvegicus [2]): 3 to 10 mg/kg; Activity (Rattus norvegicus [11]): Toxic; concentration (Plasma [12]): 1280 nM; TI (Rattus norvegicus [13]): <=8.4
19 | N#Cc1ccc2ncc(S(=O)(=O)c3ccc(F)cc3)c(-c3ccc(Cl)cc3)c2c1 | 0.01 | – | – | 0.04 | – | – | 39.7 | –
20 | O=S(=O)(c1ccc(F)cc1)c1cnc2ccc(Cl)cc2c1-c1ccc(Cl)cc1 | 0.01 | – | – | 0.2 | – | – | 58.3 | –
21 | Cc1cccc(C#Cc2ccccc2)n1 | 1.61 | – | – | 0.19 | 3 | – | – | minimal effective dose (Rattus norvegicus [2]): 3 mg/kg
22 | N#Cc1ccc2c(-c3ccc(Cl)cc3)c(S(=O)(=O)c3ccc(F)cc3)cnc2c1 | 0.01 | – | – | 0.01 | – | – | 8.7 | –
23 | O=S(=O)(c1ccc(F)cc1)c1cnc2cc(F)c(Cl)cc2c1-c1ccc(Cl)cc1 | 0.01 | – | – | 0.34 | – | – | 43.7 | –
24 | O=S(=O)(c1cc(Cl)cc(Cl)c1)c1cnc2cc(F)ccc2c1-c1ccc(F)cc1 | 0.18 | 25 | – | 1.15 | > 30 | – | – | concentration at 1.25 h [14]: 165 nM
25 | O=S(=O)(c1ccc(F)cc1)c1cnc2c(F)cccc2c1-c1ccc(Cl)cc1 | 0.28 | – | 16 | 0.06 | – | – | 91.5 | –
26 | CN1C(=O)CN=C(c2ccccc2)c2cc(Cl)ccc21 [DIAZEPAM] | – | – | – | – | – | – | – | ED50 (Rattus norvegicus [15]): 9.7 mg/kg; minimal effective dose (Rattus norvegicus [2]): 2.5 mg/kg; ED50 (Rattus norvegicus [16]): 7.8 mg/kg; minimal effective dose (Rattus norvegicus [17]): > 10 mg/kg
27 | O=S(=O)(c1cc(Cl)cc(Cl)c1)c1cnc2c(F)cccc2c1-c1ccc(F)cc1 | 1.01 | 25 | 6.8 | 1.06 | 30 | 119 | – | –
